Screening data (PubChem BioAssay)
Diaphorase act = diaphorase activation or chemical reduction counter-screen | Diaphorase/resazurin coupled assay, resorufin fluorescence, 16 min; active compounds read high; 1 = vehicle wells, 0 = NADH-free wells | activation factor at 20 µM | hit rate 0.005% among 190,000 | AID 1229;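 active means diaphorase activity raised at least twofold by the compound at 20 µM; inactive means activation factor below 2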
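Material: purified diaphorase enzyme from Clostridium kluyveri / Medium: HEPES pH 7.4 buffer with MgCl2 and Tween 20 / Schedule: enzyme reaction of 16 min at room temperature / Measured by: resorufin fluorescence, excitation 544 nm, emission 590 nm / Evaluation: rise in resorufin formation, marking diaphorase activation or chemical reduction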
PMI act = increases human mannose-6-phosphate isomerase activity | P34949 | purified human PMI, coupled resazurin fluorescence, 20 min; active compounds read high; 1 = vehicle control, 0 substrate-free wells | activation factor at 20 µM | hit rate 0.005% among 190,000;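 active means activation factor of 2 or more at 20 µM, relative to plate controls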
NCF1 inh = p47phox (human) inhibition; P14598; AID 1274; hit rate 0.53% among 220,000; inhibition, % at 24.7 µM; p47phox/p22phox peptide binding, fluorescence polarization, 2 h;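 active means inhibition above about 30%, limit read from the data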;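 further: 0% = p47phox with labelled peptide and 100% = labelled peptide alone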
PMI act satM6P = activators of human phosphomannose isomerase at near-saturating mannose 6-phosphate. coupled PMI enzyme assay, resazurin fluorescence, 20 min; active compounds read high; 1 = untreated enzyme, 0 = substrate-free blank. hit rate 0.34% among 190,000. activation factor at 20 µM;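 active means activation factor of 2 or more at 20 µM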
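Material: human phosphomannose isomerase with PGI, G6PDH, diaphorase coupling enzymes / Reagent: Man-6-P substrate 1.0 mM / Dosing: single compound dose of 20 µM, 1% DMSO final / Incubation: enzyme reaction with compound 20 min at room temperature / Signal: resorufin fluorescence (Ex 544/Em 590 nm) from resazurin via diaphorase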
Efa HMGR inh = blocks class II HMG-CoA reductase of Enterococcus faecalis | hit rate 0.41% among 190,000 | purified E. faecalis HMGR, NADPH absorbance 340 nm kinetic | inhibition, % at 10 µM;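 active means inhibition above a set limit, the median over all tested compounds plus 3 SD, cut at about 9.5% in these data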;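 further: enzyme runs in reverse so mevalonate oxidation gives rising NADPH absorbance; 0% = complete reaction with DMSO and 100% = background rate lacking mevalonate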
DTT redox prof = compounds producing H2O2 with reducing agent – biochemical, NIH compound library profiling, artefact control for MLSCN library redox annotation, primary screen; DTT-dependent redox cycling H2O2, phenol red/HRP absorbance; 100% = 100 µM peroxide control, 0% = buffer; activation, % at 10 µM; hit rate 0.03% among 200,000; AID 878;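 active means activation of at least 50% relative to the plate's high and low controls in the primary single-dose screen; inactive means activation below 50%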;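 further: compound incubated with DTT at 0.8 mM final as the reducing agent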
DTT redox conf = generates H2O2 by DTT-dependent redox cycling, confirmed in dose response; EC50, µM; phenol red-HRP absorbance; hit rate 40% among 60; shares compounds with DTT redox prof;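 active means EC50 under a set limit for hydrogen peroxide production with the reducing agent DTT present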
The depositor's hits bear a star; nt = no result shown. In the library only some 1.2% were active in any assay of this set; here they are far more common.

SMILES	Diaphorase act	PMI act	NCF1 inh	PMI act satM6P	Efa HMGR inh	DTT redox prof	DTT redox conf
COc1cc([C@@H]2c3cc4c(cc3[C@@H](OC)[C@H]3COC(=O)[C@H]23)OCO4)cc(OC)c1O	nt	nt	-15	nt	nt	nt	nt
C/C(=N\N1CCCCCC1)c1c(O)n(C2CCCCC2)c(=O)[nH]c1=O	nt	nt	-1	nt	nt	nt	nt
CCn1nc(/C=C/c2ccccc2)nc2c(=O)n(C)c(=O)nc1-2	1.5	0.6	-7	0.5	7	152*	>50
CCn1nc(-c2cccs2)nc2c(=O)n(C)c(=O)nc1-2	1.8	0.9	-5	0.9	8	nt	nt
CCCCn1c(NC(=O)c2ccco2)c(C(=O)OCC)c2nc3ccccc3nc21	0.3	0.4	-14	0.4	5	81*	>50
